# Measured values from ChEMBL document CHEMBL4725305, “Optimizing the aryl-triazole of cjoc42 for enhanced gankyrin binding and anti-cancer activity” (Bioorg Med Chem Lett, 2020).
# Activity calls are given as the source filed them. The calls are words filed in the database; no cut-off is given here.
# Assays:
# Hep3B = test: Cytotoxicity against human Hep3B cells assessed as reduction in cell viability incubated for 72 hrs by MTT assay
# [1] = biological target: T1, 26S proteasome non-ATPase regulatory subunit 10 (Homo sapiens) (UniProt O75832); test: Binding affinity to gankyrin (unknown origin) assessed as increase in melting temperature at 300 uM by thermal shift assay
# T1 sequence (whole entry): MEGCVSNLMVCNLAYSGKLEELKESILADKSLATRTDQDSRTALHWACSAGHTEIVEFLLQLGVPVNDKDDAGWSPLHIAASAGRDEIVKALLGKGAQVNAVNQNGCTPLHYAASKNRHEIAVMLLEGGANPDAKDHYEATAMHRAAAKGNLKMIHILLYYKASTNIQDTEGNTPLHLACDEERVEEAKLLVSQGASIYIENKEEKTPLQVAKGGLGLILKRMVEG
# How it was run: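 Gankyrin (20 μM) incubated with test compound at 300 μM in protein thermal shift assay; denaturation temperature (T_m) measured and ΔT_m taken relative to protein without ligand. Vehicle control 5% DMSO; cjoc42 at 300 μM as reference control. Each compound tested in triplicate.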
# [2] = biological target: T1, 26S proteasome non-ATPase regulatory subunit 10 (Homo sapiens); test: Potency index, ratio of change in melting temperature of Cjoc42 to change in melting temperature of compound for binding affinity to gankyrin (unknown origin) assessed as increase in melting temperature at 300 uM by thermal shift assay
# How it was run: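 Gankyrin (20 μM) with compound at 300 μM in thermal shift assay, run in triplicate; ΔT_m of each compound compared with that of cjoc42 (300 μM) tested in parallel as positive control; 5% DMSO vehicle.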
# HepG2 = test: Cytotoxicity against human HepG2 cells assessed as reduction in cell viability incubated for 72 hrs by MTT assay; assay type: functional, cell-based; settings: HepG2, 72 h
# How it was run: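 Hep3B and HepG2 cells incubated 24 h before drug addition, then exposed to compound for 72 h at 37 °C, 5% CO2; proliferation read by MTT assay and IC50 derived; tested up to 100 μM.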
# A549 = test: Cytotoxicity against human A549 cells assessed as reduction in cell viability incubated for 48 hrs by MTT assay; assay type: functional, cell-based; settings: A549, 48 h
# How it was run: (§1)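 A549 and MDA-MB-231 cells incubated 24 h before drug addition, then exposed to compound for 48 h at 37 °C, 5% CO2; proliferation read by MTT assay and IC50 derived; tested up to 100 μM.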
# MDA-MB-231 = test: Cytotoxicity against human MDA-MB-231 cells assessed as reduction in cell viability incubated for 48 hrs by MTT assay; assay type: functional, cell-based; settings: MDA-MB-231, 48 h
# How it was run: as §1
Activity [1],Compound,further results
–,COC(=O)c1ccc(-n2cc(CCCOS(=O)(=O)c3ccc(-c4ccccc4)cc3)nn2)cc1,IC50 (Hep3B): 26 µM
Active,COc1ccccc1-n1cc(CCCOS(=O)(=O)c2ccc(C)cc2)nn1,–
inactive,Cc1ccc(S(=O)(=O)OCCCc2cn(-c3ccc(F)cc3)nn2)cc1,–
Active,Cc1ccc(-n2cc(CCCOS(=O)(=O)c3ccc(C)cc3)nn2)cc1,Ratio [2]: 3; IC50 (HepG2): > 100 µM; IC50 (A549): 79.9 µM; IC50 (MDA-MB-231): 36.6 µM; IC50 (Hep3B): > 100 µM
inactive,N#Cc1cccc(-n2cc(CCCOS(=O)(=O)c3ccc(I)cc3)nn2)c1,–
inactive,CCc1ccc(-n2cc(CCCOS(=O)(=O)c3ccc(C)cc3)nn2)cc1,–
Active,COc1cccc(-n2cc(CCCOS(=O)(=O)c3ccc(C)cc3)nn2)c1,–
Active,Cc1ccc(S(=O)(=O)OCCCc2cn(-c3cccc(Br)c3)nn2)cc1,–
inactive,Cc1ccc(S(=O)(=O)OCCCc2cn(-c3ccc(-c4ccccc4)cc3)nn2)cc1,–
inactive,Cc1ccc(S(=O)(=O)OCCCc2cn(-c3ccncc3)nn2)cc1,–
Active,Cc1ccc(S(=O)(=O)OCCCc2cn(-c3ccc(Cl)cc3)nn2)cc1,–
Active,Cc1ccc(S(=O)(=O)OCCCc2cn(-c3ccc(Br)cc3)nn2)cc1,–
inactive,CCc1ccccc1-n1cc(CCCOS(=O)(=O)c2ccc(C)cc2)nn1,–
inactive,COc1ccc(-n2cc(CCCOS(=O)(=O)c3ccc(I)cc3)nn2)cc1,–
inactive,Cc1ccc(S(=O)(=O)OCCCc2cn(-c3nccs3)nn2)cc1,–
inactive,Cc1ccc(S(=O)(=O)OCCCc2cn(-c3ccccc3C#N)nn2)cc1,–
inactive,Cc1ccc(S(=O)(=O)OCCCc2cn(-c3ccc(C#N)cc3)nn2)cc1,–
inactive,COC(=O)c1ccccc1-n1cc(CCCOS(=O)(=O)c2ccc(C)cc2)nn1,–

Activity [1],Compound,further results
Active,Cc1ccc(S(=O)(=O)OCCCc2cn(-c3cccc(C)c3)nn2)cc1,–
Active,CCc1cccc(-n2cc(CCCOS(=O)(=O)c3ccc(C)cc3)nn2)c1,–
–,COC(=O)c1ccc(-n2cc(CCCOS(=O)(=O)c3ccc(C)cc3)nn2)cc1,IC50 (HepG2): > 100 µM; IC50 (A549): > 100 µM; IC50 (MDA-MB-231): > 100 µM; IC50 (Hep3B): > 100 µM
Active,Cc1ccc(S(=O)(=O)OCCCc2cn(-c3ccccc3C(F)(F)F)nn2)cc1,–
inactive,Cc1ccc(S(=O)(=O)OCCCc2cn(-c3ccc(C(C)C)cc3)nn2)cc1,–
inactive,Cc1ccc(S(=O)(=O)OCCCc2cn(-c3cccnc3)nn2)cc1,–
inactive,COc1ccc(-n2cc(CCCOS(=O)(=O)c3ccc(-c4ccccc4)cc3)nn2)cc1,–
Active,COc1ccc(-n2cc(CCCOS(=O)(=O)c3ccc(C)cc3)nn2)cc1,IC50 (HepG2): > 100 µM; IC50 (A549): 74.6 µM; IC50 (MDA-MB-231): 72.8 µM; IC50 (Hep3B): > 100 µM
Active,Cc1ccc(S(=O)(=O)OCCCc2cn(-c3ccccc3C)nn2)cc1,–
Active,Cc1ccc(S(=O)(=O)OCCCc2cn(-c3cccc(C(F)(F)F)c3)nn2)cc1,–
Active,Cc1ccc(S(=O)(=O)OCCCc2cn(-c3ccccc3-c3ccccc3)nn2)cc1,–
inactive,Cc1ccc(S(=O)(=O)OCCCc2cn(-c3ccc(I)cc3)nn2)cc1,–
Active,Cc1ccc(S(=O)(=O)OCCCc2cn(-c3ccc(C(F)(F)F)cc3)nn2)cc1,IC50 (HepG2): 42.6 µM; IC50 (A549): > 100 µM; IC50 (MDA-MB-231): > 100 µM; IC50 (Hep3B): 42.7 µM
inactive,N#Cc1cccc(-n2cc(CCCOS(=O)(=O)c3ccc(-c4ccccc4)cc3)nn2)c1,–
inactive,Cc1ccc(S(=O)(=O)OCCCc2cn(-c3ccccn3)nn2)cc1,–
inactive,Cc1ccc(S(=O)(=O)OCCCc2cn(-c3ccccc3F)nn2)cc1,–
Active,Cc1ccc(S(=O)(=O)OCCCc2cn(-c3cccc(F)c3)nn2)cc1,Ratio [2]: 5; IC50 (HepG2): 61.8 µM; IC50 (A549): > 100 µM; IC50 (MDA-MB-231): > 100 µM; IC50 (Hep3B): 82.1 µM
Active,Cc1ccc(S(=O)(=O)OCCCc2cn(-c3cccc(C#N)c3)nn2)cc1,Ratio [2]: 6; IC50 (HepG2): > 100 µM; IC50 (A549): > 100 µM; IC50 (MDA-MB-231): > 100 µM; IC50 (Hep3B): 44.9 µM
